From ChEMBL document CHEMBL1158535, “Thiazole, oxadiazole, and carboxamide derivatives of artemisinin are highly selective and potent inhibitors of Toxoplasma gondii” (J Med Chem, 2010) come the findings set out here.

Activity calls are given as the source filed them. The rule behind the calls is not given here.

Data set [1] relates to Toxoplasma gondii. The data set is described as follows: Antiparasitic activity against Toxoplasma gondii 2F infected in HFF cells assessed as beta galactosidase activity after 5 days. The following applies: 120 h. It counts as functional, organism-based. The essentials: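 HFF monolayers infected with β-galactosidase-expressing T. gondii 2F tachyzoites; compounds from final 320 μM serially diluted 0.5 log10, drug-free parasite control. After 4 days at 37°C/5% CO2, CPRG substrate added and incubated 1 more day. Absorbance 570-650 nm relative to parasite control. IC50 calculated; at least three independent experiments.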

Data set [2] in a line: Therapeutic index, ratio of TD50 for HFF cells to IC50 for Toxoplasma gondii F2. In kind it is cell-based. The following applies: human, read-out: TI.
Data set [3] is described as follows: Cytotoxicity against HFF after 5 days by CellTiter 96 Aqueous One Solution assay. The following applies: human, HFF cells; read-out: TD50.
Data set [4] has as its system Toxoplasma gondii. As to the kind of experiment: Antiparasitic activity against Toxoplasma gondii 2F infected in HFF cells assessed as inhibition of parasite replication at 1 uM. In kind it is functional, organism-based. The essentials:
(§1)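 HFF monolayers inoculated with tachyzoites, 2 h at 37°C/5% CO2, then compound (1, 5 or 10 μM) or DMSO added. Replication 24-26 h, then fixed, permeabilized, immunolabeled anti-p30 with DAPI. Parasites per vacuole (1, 2, 4, 8+) counted by eye in 10 random fields; reported as modal number/doublings.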

Data set [5] deals with Toxoplasma gondii. As to the kind of experiment: Antiparasitic activity against Toxoplasma gondii 2F infected in HFF cells assessed as inhibition of parasite replication at 5 uM. It counts as functional, organism-based. The essentials: as §1
In data set [6] the test system is Toxoplasma gondii. The data set is described as follows: Antiparasitic activity against Toxoplasma gondii 2F infected in HFF cells assessed as inhibition of parasite replication at 10 uM. In kind it is functional, organism-based. The essentials:
as §1

One may read the IC50 as the concentration that inhibits the measured activity by half. `CO[C@H]1O[C@@H]2O[C@@]3(C)CC[C@H]4[C@H](C)CC[C@@H]([C@H]1C)[C@@]24OO3` [ARTEMETHER]: the IC50 with Toxoplasma gondii [1] is 0.31 µM. For the same compound, in data set [2], the selectivity ratio was found to be 1810. For the same compound, in data set [3], the CC50 at 120 h was not below 320 µM.
With `CC1=C(c2nccs2)O[C@@H]2O[C@@]3(C)CC[C@H]4[C@H](C)CC[C@@H]1[C@@]24OO3`, in the data set on Toxoplasma gondii [1], the half-inhibitory concentration (IC50) came to 1.1 µM. In addition, the selectivity ratio in data set [2] worked out at 511. Also, the CC50 at 120 h in data set [3] is not below 320 µM.
Regarding `CC1=C(C(=O)NCc2ccc(C(F)(F)F)cc2)O[C@@H]2O[C@@]3(C)CC[C@H]4[C@H](C)CC[C@@H]1[C@@]24OO3`, in the data set with Toxoplasma gondii [1], the IC50 came to 0.34 µM. In addition, in data set [2], the selectivity ratio amounted to 1650. In addition, in data set [3], the CC50 at 120 h was not below 320 µM.
In the case of `CC1=C(c2nc(C)c(C)s2)O[C@@H]2O[C@@]3(C)CC[C@H]4[C@H](C)CC[C@@H]1[C@@]24OO3`, the IC50 with Toxoplasma gondii [1] was determined as 0.16 µM. The selectivity ratio in data set [2] was 240. Moreover, the result with Toxoplasma gondii [4], with Toxoplasma gondii [5] and in the data set on Toxoplasma gondii [6] was Active. In data set [3], the CC50 at 120 h was determined as 38 µM.
Take `CC1=C(C(=O)NCc2ccc(F)cc2)O[C@@H]2O[C@@]3(C)CC[C@H]4[C@H](C)CC[C@@H]1[C@@]24OO3`: the IC50 with Toxoplasma gondii [1] was found to be 0.47 µM. Further, in data set [2], the selectivity ratio was determined as 153. Further, the CC50 at 120 h in data set [3] was 72 µM.
Take `CCN(CC)C(=O)C1=C(C)[C@@H]2CC[C@@H](C)[C@@H]3CC[C@@]4(C)OO[C@@]23[C@H](O1)O4`: the IC50 in the data set on Toxoplasma gondii [1] stood at 11 µM. In addition, the selectivity ratio in data set [2] worked out at 2.1. Besides, the CC50 at 120 h in data set [3] worked out at 23 µM.
With `CC1=C(C(=O)NCc2ccccc2)O[C@@H]2O[C@@]3(C)CC[C@H]4[C@H](C)CC[C@@H]1[C@@]24OO3`, the half-maximal inhibitory concentration (IC50) with Toxoplasma gondii [1] came to 0.67 µM. Further, the selectivity ratio in data set [2] is 839. Also, the CC50 at 120 h in data set [3] was not below 320 µM.
For `CC1=C(c2nc(-c3ccc(C)cc3)cs2)O[C@@H]2O[C@@]3(C)CC[C@H]4[C@H](C)CC[C@@H]1[C@@]24OO3` the same measures were 0.35 µM, 1610 and not below 320 µM.
Consider `CC1=C(c2nc(-c3ccccc3)cs2)O[C@@H]2O[C@@]3(C)CC[C@H]4[C@H](C)CC[C@@H]1[C@@]24OO3`, for which the IC50 with Toxoplasma gondii [1] is 0.34 µM. Moreover, the selectivity ratio in data set [2] came to 1650. Further, the result with Toxoplasma gondii [4], in the data set on Toxoplasma gondii [5] and with Toxoplasma gondii [6] was Active. Further, the CC50 at 120 h in data set [3] was not below 320 µM.
As for `CSc1ccc(-c2csc(C3=C(C)[C@@H]4CC[C@@H](C)[C@@H]5CC[C@@]6(C)OO[C@@]45[C@H](O3)O6)n2)cc1`, in the data set with Toxoplasma gondii [1], the IC50 came to 0.4 µM. Further, in data set [2], the selectivity ratio came out at 1410. Further, the CC50 at 120 h in data set [3] is not below 320 µM.
For `CC1=C(C(=O)NCc2cc(F)cc(F)c2)O[C@@H]2O[C@@]3(C)CC[C@H]4[C@H](C)CC[C@@H]1[C@@]24OO3` the same measures were 0.36 µM, 1560 and not below 320 µM.
For `CCNC(=O)C1=C(C)[C@@H]2CC[C@@H](C)[C@@H]3CC[C@@]4(C)OO[C@@]23[C@H](O1)O4`, in the data set with Toxoplasma gondii [1], the IC50 came to 6.8 µM. Besides, the selectivity ratio in data set [2] amounted to 38. Besides, the CC50 at 120 h in data set [3] came out at 259 µM.
`CC1=C(c2nc(-c3ccc(S(C)(=O)=O)cc3)cs2)O[C@@H]2O[C@@]3(C)CC[C@H]4[C@H](C)CC[C@@H]1[C@@]24OO3`: the IC50 in the data set on Toxoplasma gondii [1] was 0.42 µM. The selectivity ratio in data set [2] worked out at 1340. In addition, in data set [3], the CC50 at 120 h is not below 320 µM.
As to `C[C@@H]1CC[C@H]2[C@@H](C)C(=O)O[C@@H]3O[C@@]4(C)CC[C@@H]1[C@]32OO4` [ARTEMISININ], the IC50 in the data set with Toxoplasma gondii [1] came out at 0.64 µM. Also, in data set [2], the selectivity ratio is 879. For the same compound, in data set [3], the CC50 at 120 h is not below 320 µM.
As for `CC1=C(C(=O)NCc2ccc(C)cc2)O[C@@H]2O[C@@]3(C)CC[C@H]4[C@H](C)CC[C@@H]1[C@@]24OO3`, the IC50 in the data set on Toxoplasma gondii [1] was found to be 0.51 µM. Moreover, the selectivity ratio in data set [2] came out at 331. Also, the CC50 at 120 h in data set [3] came to 169 µM.
With `CC1=C(c2nc(C3CCCCC3)cs2)O[C@@H]2O[C@@]3(C)CC[C@H]4[C@H](C)CC[C@@H]1[C@@]24OO3`, the IC50 in the data set on Toxoplasma gondii [1] was 0.59 µM. Besides, the selectivity ratio in data set [2] came to 3. Further, in data set [3], the CC50 at 120 h turned out to be 1.8 µM.
For `COc1ccc(-c2csc(C3=C(C)[C@@H]4CC[C@@H](C)[C@@H]5CC[C@@]6(C)OO[C@@]45[C@H](O3)O6)n2)cc1`, the IC50 with Toxoplasma gondii [1] was 0.75 µM. Also, the selectivity ratio in data set [2] worked out at 25. Besides, the CC50 at 120 h in data set [3] came to 19 µM.
Turning to `CC1=C(C(=O)NCc2cc(Br)cc(Br)c2)O[C@@H]2O[C@@]3(C)CC[C@H]4[C@H](C)CC[C@@H]1[C@@]24OO3`, in the data set with Toxoplasma gondii [1], the half-inhibitory concentration (IC50) came out at 0.81 µM. For the same compound, the selectivity ratio in data set [2] was determined as 694. For the same compound, the CC50 at 120 h in data set [3] was not below 320 µM.
For the compound `CC1=C(c2nc(C)no2)O[C@@H]2O[C@@]3(C)CC[C@H]4[C@H](C)CC[C@@H]1[C@@]24OO3`, the IC50 in the data set with Toxoplasma gondii [1] was 0.84 µM. For the same compound, the selectivity ratio in data set [2] was 669. For the same compound, the CC50 at 120 h in data set [3] was not below 320 µM.
Take `CC1=C(c2nc(C(C)(C)C)cs2)O[C@@H]2O[C@@]3(C)CC[C@H]4[C@H](C)CC[C@@H]1[C@@]24OO3`: the IC50 in the data set with Toxoplasma gondii [1] amounted to 0.25 µM. The selectivity ratio in data set [2] came to 2250. Moreover, the result in the data set with Toxoplasma gondii [4], in the data set on Toxoplasma gondii [5] and with Toxoplasma gondii [6] was Active. The CC50 at 120 h in data set [3] was not below 320 µM.
As for `CC1=C(C(=O)NCc2ccc(F)c(F)c2)O[C@@H]2O[C@@]3(C)CC[C@H]4[C@H](C)CC[C@@H]1[C@@]24OO3`, in the data set with Toxoplasma gondii [1], the IC50 was 0.47 µM. For the same compound, the selectivity ratio in data set [2] was found to be 166. Moreover, the CC50 at 120 h in data set [3] was 78 µM.
For `COc1cc(Cc2cnc(N)nc2N)cc(OC)c1OC` [TRIMETHOPRIM] the same measures were 46 µM, 12 and not below 320 µM.
For `CC1=C(c2nc(-c3ccccc3)no2)O[C@@H]2O[C@@]3(C)CC[C@H]4[C@H](C)CC[C@@H]1[C@@]24OO3`, in the data set with Toxoplasma gondii [1], the IC50 was found to be 0.44 µM. Further, in data set [2], the selectivity ratio worked out at 320. Moreover, the result in the data set on Toxoplasma gondii [4], in the data set on Toxoplasma gondii [5] and in the data set with Toxoplasma gondii [6] was Active. For the same compound, the CC50 at 120 h in data set [3] was determined as 141 µM.
Take `CCc1csc(C2=C(C)[C@@H]3CC[C@@H](C)[C@@H]4CC[C@@]5(C)OO[C@@]34[C@H](O2)O5)n1`: the IC50 in the data set with Toxoplasma gondii [1] is 0.4 µM. For the same compound, the selectivity ratio in data set [2] worked out at 1410. Moreover, in data set [3], the CC50 at 120 h is not below 320 µM.
As for `CC1=C(c2nc(C)cs2)O[C@@H]2O[C@@]3(C)CC[C@H]4[C@H](C)CC[C@@H]1[C@@]24OO3`, the IC50 with Toxoplasma gondii [1] was 0.4 µM. In data set [2], the selectivity ratio was determined as 1410. The outcome with Toxoplasma gondii [4], with Toxoplasma gondii [5] and with Toxoplasma gondii [6] was Active. Also, the CC50 at 120 h in data set [3] was not below 320 µM.
Consider `CNC(=O)C1=C(C)[C@@H]2CC[C@@H](C)[C@@H]3CC[C@@]4(C)OO[C@@]23[C@H](O1)O4`, for which, in the data set on Toxoplasma gondii [1], the IC50 is 15 µM. Also, the selectivity ratio in data set [2] worked out at 37. Further, the CC50 at 120 h in data set [3] is not below 320 µM.
With `CC1=C(c2ncc(C)s2)O[C@@H]2O[C@@]3(C)CC[C@H]4[C@H](C)CC[C@@H]1[C@@]24OO3`, in the data set with Toxoplasma gondii [1], the IC50 was determined as 0.37 µM. In addition, in data set [2], the selectivity ratio came to 1520. Moreover, the result in the data set on Toxoplasma gondii [4], with Toxoplasma gondii [5] and in the data set with Toxoplasma gondii [6] was Active. Besides, in data set [3], the CC50 at 120 h was not below 320 µM.
